Each structure is given as a SMILES string. pIC50: −log10 of the molar value.

Data on 15 compounds can be found in ChEMBL document CHEMBL2380239, “Novel ROS-activated agents utilize a tethered amine to selectively target acute myeloid leukemia” (Bioorg Med Chem Lett, 2013).

System in the first data set: not listed separately
Description: Therapeutic index, ratio of IC50 for human CD34-positive blood stem/progenitor cells to IC50 for human MA9.3 cells. The conditions noted are these: CD34-positive blood stem/progenitor cells versus MA9.3 cells, read-out: Ratio IC50. A digest of the protocol:
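Cytotoxicity was measured in parallel on non-cancerous human CD34+ blood stem/progenitor cells (UCB) and on the MA9.3 AML line, which was made by introducing the MLL-AF9 oncogene into human CD34+ cells. The index is IC50 in CD34+ cells divided by IC50 in MA9.3, reported as mean ± error.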
Consider `O=C(O)CCCc1ccc(N(CCCl)CCCl)cc1` [CHLORAMBUCIL], for which the selectivity ratio came to 1.3.

For the compound `Nc1ccn([C@@H]2O[C@H](CO)[C@@H](O)[C@@H]2O)c(=O)n1` [CYTARABINE], the selectivity ratio was 0.6.

System in another data set: not listed separately
Description: Cytotoxicity against human MA9.3 cells after 48 hrs by MTT assay. Format: functional, cell-based.
Conditions: not given
A digest of the protocol: (§1)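 Non-transformed human CD34+ blood stem/progenitor cells from umbilical cord blood were run alongside MA9.3, an AML line made by introducing the MLL-AF9 oncogene into human CD34+ cells. IC50 was determined on each cell type. Therapeutic index is the ratio between the MA9.3 and CD34+ IC50 values.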
A general note: Tetrazolium assays rely on reduction of a dye to a coloured formazan, in cell work by metabolically active cells.
As a reminder, the pIC50 is the IC50 on a negative log10 scale, so that one unit is a factor of ten. A higher pIC50 goes with a small IC50. Take `O=C(O)CCCc1ccc(N(CCCl)CCCl)cc1` [CHLORAMBUCIL]: the pIC50 is 5.06.

With `Nc1ccn([C@@H]2O[C@H](CO)[C@@H](O)[C@@H]2O)c(=O)n1` [CYTARABINE], the pIC50 is 6.04.

With `COc1cccc2c1C(=O)c1c(O)c3c(c(O)c1C2=O)C[C@@](O)(C(=O)CO)C[C@@H]3O[C@H]1C[C@H](N)[C@H](O)[C@H](C)O1` [DOXORUBICIN], the pIC50 was 7.07.

System in the next data set: not listed separately
The data set can be described thus: Cytotoxicity against human CD34-positive blood stem/progenitor cells after 48 hrs by MTT assay.
Conditions: not given
Type of data set: cell-based. A digest of the protocol: as §1
In the case of `O=C(O)CCCc1ccc(N(CCCl)CCCl)cc1` [CHLORAMBUCIL], the pIC50 is 4.96.

Compound `Nc1ccn([C@@H]2O[C@H](CO)[C@@H](O)[C@@H]2O)c(=O)n1` [CYTARABINE] gave a pIC50 of 6.23.

Take `COc1cccc2c1C(=O)c1c(O)c3c(c(O)c1C2=O)C[C@@](O)(C(=O)CO)C[C@@H]3O[C@H]1C[C@H](N)[C@H](O)[C@H](C)O1` [DOXORUBICIN]: the pIC50 was 7.12.

Another data set has as its system HeLa. Description: Cytotoxicity against human HeLa cells after 48 hrs by MTT assay. Type of data set: functional, cell-based.
Conditions: not given
`CN(CCCBr)c1ccccc1` had a pIC50 of less than 3.90.

`Oc1ccc(OCCNc2ccccc2)cc1`: the pIC50 is 4.52.

Regarding `CN(CCOc1ccc(O)cc1)c1ccccc1`, the pIC50 is 4.74.

In turn, `CCN(CCOc1ccc(O)cc1)c1ccccc1` showed a pIC50 of 4.64.

In turn, `CC(C)N(CCOc1ccc(O)cc1)c1ccccc1` gave a pIC50 of 4.28.

Compound `CCN(CCCOc1ccc(O)cc1)c1ccccc1` had a pIC50 of 4.85.

In turn, `CN(CCCCOc1ccc(O)cc1)c1ccccc1` had a pIC50 of 4.92.

`CN(CCCCCOc1ccc(O)cc1)c1ccccc1`: the pIC50 was 4.89.

Regarding `CN(CCOc1ccc(O)cc1)Cc1ccccc1`, the pIC50 is 4.48.

Consider `CN(C(=O)COc1ccc(O)cc1)c1ccccc1`, for which the pIC50 is less than 3.90.

The compound `CN(CCCOc1ccccc1)c1ccccc1` had a pIC50 of less than 3.90.

`CCOc1ccc(O)cc1` [1-hydroxy-4-ethoxybenzene]: the pIC50 is less than 3.90.
